Measured values published in ChEMBL document CHEMBL1151705, “Novel azalides derived from 16-membered macrolides. Part II: Isolation of the linear 9-formylcarboxylic acid and its sequential macrocyclization with an amino alcohol or an azidoamine” (2008).
In brackets after ≈: the same amount, converted by molar mass.

Experiments:
Type in all cases: functional
Streptococcus pneumoniae [1] = experiment: Antimicrobial activity against drug-susceptible Streptococcus pneumoniae 3 after 20 hrs by agar dilution method; details: Streptococcus pneumoniae, 20 h; read-out: MIC
Outline: (§1)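 Streptococci, H. influenzae and M. catarrhalis were precultured on blood agar plates. Suspensions of about 10⁶ CFU/ml were inoculated onto sensitivity disk agar supplemented with 5% horse blood and incubated at 37 °C for 20 h. MIC was read as the lowest drug concentration with no visible growth.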

Streptococcus pneumoniae [2] = experiment: Antimicrobial activity against Streptococcus pneumoniae 9 expressing mefA after 20 hrs by agar dilution method; outline: as §1
Haemophilus influenzae [3] = experiment: Antimicrobial activity against drug-susceptible Haemophilus influenzae 4 after 20 hrs by agar dilution method; details: Haemophilus influenzae, 20 h; read-out: MIC; outline: as §1
Haemophilus influenzae [4] = experiment: Antimicrobial activity against drug-susceptible Haemophilus influenzae 1 after 20 hrs by agar dilution method; details: Haemophilus influenzae, 20 h; read-out: MIC; outline: as §1
Streptococcus pneumoniae [5] = experiment: Antimicrobial activity against Streptococcus pneumoniae 6 constitutively expressing ermB after 20 hrs by agar dilution method; details: Streptococcus pneumoniae, 20 h; read-out: MIC; outline: as §1
Streptococcus pneumoniae [6] = experiment: Antimicrobial activity against Streptococcus pneumoniae 10 expressing mefA after 20 hrs by agar dilution method; details: Streptococcus pneumoniae, 20 h; read-out: MIC; outline: as §1
Streptococcus pyogenes [7] = experiment: Antimicrobial activity against Streptococcus pyogenes 2 constitutively expressing ermB after 20 hrs by agar dilution method; outline: as §1
Streptococcus pneumoniae [8] = experiment: Antimicrobial activity against Streptococcus pneumoniae 4 constitutively expressing ermB after 20 hrs by agar dilution method; details: Streptococcus pneumoniae, 20 h; read-out: MIC; outline: as §1
Moraxella catarrhalis [9] = experiment: Antimicrobial activity against drug-susceptible Moraxella catarrhalis 1 after 20 hrs by agar dilution method; outline: as §1
Staphylococcus aureus [10] = experiment: Antimicrobial activity against Staphylococcus aureus 6 expressing inducible ermB after 20 hrs by agar dilution method
Outline: (§2)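 Agar dilution MIC. S. aureus seed culture was grown in sensitivity test broth. Cell suspension (about 10⁶ CFU/ml) was inoculated onto sensitivity disk agar with 5% horse blood and incubated at 37 °C for 20 h. MIC was the lowest drug concentration that prevented visible growth.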

Haemophilus influenzae [11] = experiment: Antimicrobial activity against drug-susceptible Haemophilus influenzae 3 after 20 hrs by agar dilution method; details: Haemophilus influenzae, 20 h; read-out: MIC; outline: as §1
Staphylococcus aureus [12] = experiment: Antimicrobial activity against Staphylococcus aureus 5 expressing inducible ermB after 20 hrs by agar dilution method; details: Staphylococcus aureus, 20 h; read-out: MIC; outline: as §2
Streptococcus pneumoniae [13] = experiment: Antimicrobial activity against Streptococcus pneumoniae 8 expressing inducible ermB after 20 hrs by agar dilution method; outline: as §1
Moraxella catarrhalis [14] = experiment: Antimicrobial activity against drug-susceptible Moraxella catarrhalis 2 after 20 hrs by agar dilution method; details: Moraxella catarrhalis, 20 h; read-out: MIC; outline: as §1
Staphylococcus aureus [15] = experiment: Antimicrobial activity against Staphylococcus aureus 4 constitutively expressing ermA after 20 hrs by agar dilution method; outline: as §2
Staphylococcus aureus [16] = experiment: Antimicrobial activity against drug-susceptible Staphylococcus aureus 3 after 20 hrs by agar dilution method; details: Staphylococcus aureus, 20 h; read-out: MIC; outline: as §2
Streptococcus pyogenes [17] = experiment: Antimicrobial activity against drug-susceptible Streptococcus pyogenes 1 after 20 hrs by agar dilution method; details: Streptococcus pyogenes, 20 h; read-out: MIC; outline: as §1
Haemophilus influenzae [18] = experiment: Antimicrobial activity against drug-susceptible Haemophilus influenzae 2 after 20 hrs by agar dilution method; details: Haemophilus influenzae, 20 h; read-out: MIC; outline: as §1
Streptococcus pneumoniae [19] = experiment: Antimicrobial activity against drug-susceptible Streptococcus pneumoniae 2 after 20 hrs by agar dilution method; details: Streptococcus pneumoniae, 20 h; read-out: MIC; outline: as §1
Staphylococcus aureus [20] = experiment: Antimicrobial activity against drug-susceptible Staphylococcus aureus 2 after 20 hrs by agar dilution method; details: Staphylococcus aureus, 20 h; read-out: MIC; outline: as §2
Streptococcus pyogenes [21] = experiment: Antimicrobial activity against Streptococcus pyogenes 3 expressing mefA after 20 hrs by agar dilution method; outline: as §1
Streptococcus pneumoniae [22] = experiment: Antimicrobial activity against Streptococcus pneumoniae 5 constitutively expressing ermB/mefA after 20 hrs by agar dilution method; details: Streptococcus pneumoniae, 20 h; read-out: MIC; outline: as §1
Staphylococcus aureus [23] = experiment: Antimicrobial activity against drug-susceptible Staphylococcus aureus 209P JC-1 after 20 hrs by agar dilution method; details: Staphylococcus aureus, 209P, 20 h; read-out: MIC; outline: as §2
Streptococcus pneumoniae [24] = experiment: Antimicrobial activity against drug-susceptible Streptococcus pneumoniae DP1 Type1 after 20 hrs by agar dilution method; outline: as §1
Streptococcus pneumoniae [25] = experiment: Antimicrobial activity against Streptococcus pneumoniae 7 expressing inducible ermB after 20 hrs by agar dilution method; outline: as §1
[26] = Streptococcus pneumoniae, 20 h, read-out: MIC
[27] = Moraxella catarrhalis, 20 h, read-out: MIC
[28] = Streptococcus pyogenes, 20 h, read-out: MIC

MIC (Streptococcus pneumoniae [1]) [µg/mL]	MIC (Streptococcus pneumoniae [2]; [26]) [µg/mL]	MIC (Haemophilus influenzae [3]) [µg/mL]	MIC (Haemophilus influenzae [4]) [µg/mL]	MIC (Streptococcus pneumoniae [5]) [µg/mL]	MIC (Streptococcus pneumoniae [6]) [µg/mL]	MIC (Streptococcus pyogenes [7]) [µg/mL]	MIC (Streptococcus pneumoniae [8]) [µg/mL]	MIC (Staphylococcus aureus [10]) [µg/mL]	MIC (Haemophilus influenzae [11]) [µg/mL]	MIC (Staphylococcus aureus [12]) [µg/mL]	MIC (Moraxella catarrhalis [14]) [µg/mL]	MIC (Staphylococcus aureus [15]) [µg/mL]	MIC (Staphylococcus aureus [16]) [µg/mL]	MIC (Streptococcus pyogenes [17]) [µg/mL]	MIC (Haemophilus influenzae [18]) [µg/mL]	MIC (Streptococcus pneumoniae [19]) [µg/mL]	MIC (Staphylococcus aureus [20]) [µg/mL]	MIC (Streptococcus pneumoniae [22]) [µg/mL]	MIC (Staphylococcus aureus [23]) [µg/mL]	Compound	further results
0.015 (≈ 0.0152 µM)	0.06 (≈ 0.0608 µM)	8 (≈ 8.11 µM)	32 (≈ 32.4 µM)	> 128	0.06 (≈ 0.0608 µM)	> 128	> 128	0.5 (≈ 0.507 µM)	8 (≈ 8.11 µM)	0.25 (≈ 0.253 µM)	1 (≈ 1.01 µM)	> 128	0.25 (≈ 0.253 µM)	0.13 (≈ 0.132 µM)	2 (≈ 2.03 µM)	0.06 (≈ 0.0608 µM)	1 (≈ 1.01 µM)	> 128	0.25 (≈ 0.253 µM)	CCOC(=O)[C@H]1[C@H](C)O[C@@H](O[C@H]2[C@H](N(C)C)[C@@H](O)[C@H](O[C@H]3[C@@H](CC=O)C[C@@H](C)[C@@H](O)CN(C)CCC[C@H](C/C=C/c4ccnc5ccccc45)OC(=O)C[C@@H](OC(=O)CC)[C@@H]3OC)O[C@@H]2C)C[C@@]1(C)O	MIC (Moraxella catarrhalis [9]; [27]): 1 µg/mL (≈ 1.01 µM); MIC (Streptococcus pneumoniae [13]; [26]): 4 µg/mL (≈ 4.06 µM); MIC (Streptococcus pyogenes [21]; [28]): 0.5 µg/mL (≈ 0.507 µM); MIC (Streptococcus pneumoniae [24]; [26]): 0.03 µg/mL (≈ 0.0304 µM); MIC (Streptococcus pneumoniae [25]; [26]): 8 µg/mL (≈ 8.11 µM)
0.03 (≈ 0.0304 µM)	0.06 (≈ 0.0608 µM)	8 (≈ 8.11 µM)	32 (≈ 32.4 µM)	128 (≈ 130 µM)	0.03 (≈ 0.0304 µM)	> 128	128 (≈ 130 µM)	0.5 (≈ 0.507 µM)	8 (≈ 8.11 µM)	0.25 (≈ 0.253 µM)	1 (≈ 1.01 µM)	> 128	0.25 (≈ 0.253 µM)	0.06 (≈ 0.0608 µM)	2 (≈ 2.03 µM)	0.03 (≈ 0.0304 µM)	1 (≈ 1.01 µM)	128 (≈ 130 µM)	0.5 (≈ 0.507 µM)	CCOC(=O)[C@H]1[C@H](C)O[C@@H](O[C@H]2[C@H](N(C)C)[C@@H](O)[C@H](O[C@H]3[C@@H](CC=O)C[C@@H](C)[C@@H](O)CN(C)CCC[C@H](C/C=C/c4cnc5ccccc5c4)OC(=O)C[C@@H](OC(=O)CC)[C@@H]3OC)O[C@@H]2C)C[C@@]1(C)O	MIC (Moraxella catarrhalis [9]; [27]): 1 µg/mL (≈ 1.01 µM); MIC (Streptococcus pneumoniae [13]; [26]): 8 µg/mL (≈ 8.11 µM); MIC (Streptococcus pyogenes [21]; [28]): 0.5 µg/mL (≈ 0.507 µM); MIC (Streptococcus pneumoniae [24]; [26]): 0.015 µg/mL (≈ 0.0152 µM); MIC (Streptococcus pneumoniae [25]; [26]): 8 µg/mL (≈ 8.11 µM)
0.015 (≈ 0.0152 µM)	0.03 (≈ 0.0304 µM)	8 (≈ 8.11 µM)	32 (≈ 32.4 µM)	> 128	0.03 (≈ 0.0304 µM)	> 128	> 128	0.25 (≈ 0.253 µM)	8 (≈ 8.11 µM)	0.25 (≈ 0.253 µM)	1 (≈ 1.01 µM)	> 128	0.25 (≈ 0.253 µM)	0.06 (≈ 0.0608 µM)	4 (≈ 4.06 µM)	0.03 (≈ 0.0304 µM)	0.5 (≈ 0.507 µM)	> 128	0.25 (≈ 0.253 µM)	CCOC(=O)[C@H]1[C@H](C)O[C@@H](O[C@H]2[C@H](N(C)C)[C@@H](O)[C@H](O[C@H]3[C@@H](CC=O)C[C@@H](C)[C@@H](O)CN(C)CCC[C@H](C/C=C/c4ccc5ncccc5c4)OC(=O)C[C@@H](OC(=O)CC)[C@@H]3OC)O[C@@H]2C)C[C@@]1(C)O	MIC (Moraxella catarrhalis [9]; [27]): 1 µg/mL (≈ 1.01 µM); MIC (Streptococcus pneumoniae [13]; [26]): 8 µg/mL (≈ 8.11 µM); MIC (Streptococcus pyogenes [21]; [28]): 0.25 µg/mL (≈ 0.253 µM); MIC (Streptococcus pneumoniae [24]; [26]): 0.015 µg/mL (≈ 0.0152 µM); MIC (Streptococcus pneumoniae [25]; [26]): 8 µg/mL (≈ 8.11 µM)
0.13 (≈ 0.134 µM)		16 (≈ 16.5 µM)	32 (≈ 32.9 µM)	> 128	0.13 (≈ 0.134 µM)	> 128	> 128	1 (≈ 1.03 µM)	16 (≈ 16.5 µM)	0.5 (≈ 0.515 µM)	2 (≈ 2.06 µM)	> 128	0.25 (≈ 0.257 µM)	0.25 (≈ 0.257 µM)	2 (≈ 2.06 µM)	0.13 (≈ 0.134 µM)	1 (≈ 1.03 µM)	> 128	0.5 (≈ 0.515 µM)	CCOC(=O)[C@H]1[C@H](C)O[C@@H](O[C@H]2[C@H](N(C)C)[C@@H](O)[C@H](O[C@H]3[C@@H](CC=O)C[C@@H](C)[C@@H](O)CN(C)CCC(C/C=C/c4cnc5ccccc5c4)NC(=O)C[C@@H](OC(=O)CC)[C@@H]3OC)O[C@@H]2C)C[C@@]1(C)O (stereo in doubt; form 1)	MIC (Streptococcus pneumoniae [2]): 0.13 µg/mL (≈ 0.134 µM); MIC (Moraxella catarrhalis [9]): 2 µg/mL (≈ 2.06 µM); MIC (Streptococcus pneumoniae [13]): 32 µg/mL (≈ 32.9 µM); MIC (Streptococcus pyogenes [21]): 1 µg/mL (≈ 1.03 µM); MIC (Streptococcus pneumoniae [24]): 0.06 µg/mL (≈ 0.0618 µM); MIC (Streptococcus pneumoniae [25]): 32 µg/mL (≈ 32.9 µM)
